# Experimental data of several laboratories.
# Lines come from different studies, so protocols differ.
# Effect on: cell growth or viability
SMILES,cell line,technique,concentration,time,endpoint,value
C[C@H](N)C(=O)Nc1ccccc1/N=c1\cc(-c2ccc3c(c2)OCO3)oc2ccccc12,MDA-MB-231,CCK-8,1 µM,,inhibition,7.31%
COc1cccc(NC(=O)Nc2ccc(Oc3nc4ccccc4n4cnnc34)cc2)c1,MDA-MB-231,MTT,50 µM,24 h,viability,32.4%
COc1cc(C(=O)c2nc(-c3cccc4[nH]ccc34)c(C)[nH]2)cc(OC)c1OC,A-375,MTS,,72 h,IC50,0.0161 µM
NCC(=O)Nc1ccccc1/N=c1\cc(-c2ccc3c(c2)OCO3)oc2ccccc12,MDA-MB-231,CCK-8,1 µM,,inhibition,12.4%
COc1cc(C(=O)c2nc(-c3ccncc3)c[nH]2)cc(OC)c1OC,A-375,MTS,,72 h,IC50,> 1 µM
Cc1nc(Nc2ncc(C(=O)Nc3c(C)cccc3Cl)s2)cc(N2CC[C@H](O)C2)n1,SU-DHL-1,ATP luminescence,10 µM,72 h,inhibition,11%
CCCCC(=O)Nc1ccc(-c2ccc3ncn(CCC)c(=O)c3c2)cn1,MRC5,CCK-8,,72 h,IC50,0.48 µM
C[C@H](N)C(=O)Nc1ccccc1/N=c1\cc(-c2ccc3c(c2)OCCO3)oc2c([N+](=O)[O-])cccc12,MDA-MB-231,CCK-8,1 µM,,inhibition,-3.63%
COc1cccc2c1C(=O)c1c(O)c3c(c(O)c1C2=O)C[C@@](O)(C(=O)CO)C[C@@H]3O[C@H]1C[C@H](N)[C@H](O)[C@H](C)O1,HS27,CCK-8,,72 h,IC50,0.109 µM
COc1cccc2c1C(=O)c1c(O)c3c(c(O)c1C2=O)C[C@@](O)(C(=O)CO)C[C@@H]3O[C@H]1C[C@H](N)[C@H](O)[C@H](C)O1,MRC5,MTT,,75 h,IC50,2.7 µM
COc1ccc2/c(=N/c3ccccc3NC(=O)[C@@H](N)C(C)(C)C)cc(-c3ccc4c(c3)OCCO4)oc2c1,MDA-MB-231,CCK-8,1 µM,,inhibition,6.88%
O=C(Nc1ccccc1)Nc1ccc(Oc2nc3ccccc3n3cnnc23)cc1,MDA-MB-231,MTT,100 µM,24 h,viability,41.6%
N[C@@H](CO)C(=O)Nc1ccccc1/N=c1\cc(-c2ccc3c(c2)OCO3)oc2ccccc12,MDA-MB-231,CCK-8,1 µM,,inhibition,11.7%
O=C(NN=Cc1ccc([N+](=O)[O-])s1)C1CC(=O)N(c2ccc(F)cc2F)C1 (stereo not shown),A-375,MTT,100 µM,72 h,viability,4.41%
COc1cc(C(=O)c2nc(-c3cccc4c3CCN4)c[nH]2)cc(OC)c1OC,A-375,MTS,,72 h,IC50,0.022 µM
CN(C)c1ccc(Nc2nc(-c3ccncc3)nc3c2CC(N)CC3)cc1 (stereo not shown),A-375,MTT,,,IC50,12.6 µM
COc1cc(C(=O)c2nc(-c3cccc4[nH]ccc34)c[nH]2)cc2c1OCO2,A-375,MTS,,72 h,IC50,0.0051 µM
O=C(Nc1ccccc1/N=c1\cc(-c2ccc3c(c2)OCO3)oc2ccccc12)N1CCNCC1,MDA-MB-231,CCK-8,1 µM,,inhibition,2.22%
O=C(Nc1ccc(Oc2nc3ccccc3n3cnnc23)cc1)Nc1cccc(Cl)c1,MDA-MB-231,MTT,50 µM,24 h,viability,41.2%
Nc1ccccc1/N=c1\cc(-c2ccc3c(c2)OCO3)oc2ccccc12,MDA-MB-231,CCK-8,1 µM,,inhibition,2.58%
CNC(=O)c1cc(Oc2ccc(NC(=O)Nc3ccc(Cl)c(C(F)(F)F)c3)cc2)ccn1,MDA-MB-231,MTT,3.125 µM,24 h,viability,70.2%
COc1cc(C(=O)c2nc(-c3cccc4[nH]ccc34)cs2)cc(OC)c1OC,A-375,MTS,,72 h,IC50,0.0056 µM
O=C(Nc1ccccc1/N=c1\cc(-c2ccc3c(c2)OCCO3)oc2cc(F)ccc12)N1CCOCC1,MDA-MB-231,CCK-8,1 µM,,inhibition,8.63%
O=C(Nc1ccc(Cl)cc1)Nc1ccc(Oc2nc3ccccc3n3cnnc23)cc1,MDA-MB-231,MTT,50 µM,24 h,viability,56.4%
Cn1nnc2c(C(N)=O)ncn2c1=O,human Astrocyte,MTT,,,IC50,2080 µM
